ChEMBL document CHEMBL1149338, “Synthesis and in vitro evaluation of salvinorin A analogues: effect of configuration at C(2) and substitution at C(18)” (Bioorg Med Chem Lett, 2006)

Tests used:
[1] = target: T1, Kappa-type opioid receptor (Homo sapiens, UniProt P41145); test: Inhibition of [3H]diprenorphine binding to human KOR expressed in CHO cells; type: cell-based
Summary of the method: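 Affinity: membranes from CHO cells stably transfected with human κ-opioid receptor; competitive inhibition of [3H]diprenorphine binding; Ki values; mean of at least three independent experiments, each in duplicate.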

[2] = target: T1, Kappa-type opioid receptor; test: Enhancement of [35S]GTP-gamma-S binding to human KOR expressed in CHO cells relative to U50,488H; type: functional, cell-based
[3] = target: T1, Kappa-type opioid receptor; test: Enhancement of [35S]GTP-gamma-S binding to human KOR expressed in CHO cells; type: functional, cell-based
[4] = target: T1, Kappa-type opioid receptor; test: Enhancement of [35S]GTP-gamma-S binding to human KOR expressed in CHO cells relative to U50,488H at 10 uM; type: functional, cell-based

T1 sequence (P41145 whole entry): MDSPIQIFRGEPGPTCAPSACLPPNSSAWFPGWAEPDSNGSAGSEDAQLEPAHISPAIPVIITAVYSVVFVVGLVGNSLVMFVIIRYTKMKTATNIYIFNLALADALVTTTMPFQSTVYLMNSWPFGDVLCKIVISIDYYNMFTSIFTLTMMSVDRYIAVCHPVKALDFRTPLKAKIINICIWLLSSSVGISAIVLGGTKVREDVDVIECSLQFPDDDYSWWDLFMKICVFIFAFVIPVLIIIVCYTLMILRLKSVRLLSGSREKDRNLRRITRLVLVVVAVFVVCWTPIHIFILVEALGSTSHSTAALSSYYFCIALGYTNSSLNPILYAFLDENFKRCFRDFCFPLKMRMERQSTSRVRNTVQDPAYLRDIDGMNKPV

SMILES	Ki [1] [nM]	Efficacy [2] [%]	EC50 [3] [nM]	Efficacy [4] [%]
CCC(=O)O[C@@H]1C[C@@H](C(=O)OC)[C@]2(C)CC[C@H]3C(=O)O[C@H](c4ccoc4)C[C@]3(C)[C@H]2C1=O	641	–	–	–
CCO[C@@H]1C[C@@H](C(=O)OC)[C@]2(C)CC[C@H]3C(=O)O[C@H](c4ccoc4)C[C@]3(C)[C@H]2C1=O	> 10000	–	–	–
CCNC[C@@H]1C[C@H](OC(C)=O)C(=O)[C@@H]2C3(C)C[C@@H](c4ccoc4)OC[C@H]3C(=O)C[C@@]12C (stereo partly drawn)	> 10000	–	–	–
CNC(=O)[C@@H]1C[C@H](OC(C)=O)C(=O)[C@@H]2[C@@]3(C)C[C@@H](c4ccoc4)OC(=O)[C@H]3CC[C@]21C	> 1000	–	–	–
COC(=O)[C@@H]1C[C@H](OC(C)=O)C(=O)[C@@H]2[C@@]3(C)C[C@@H](c4ccoc4)OC(=O)[C@H]3CC[C@]21C	–	88	–	–
COC(=O)[C@@H]1C[C@@H](N(C)C(C)=O)C(=O)[C@H]2[C@@]1(C)CC[C@H]1C(=O)O[C@H](c3ccoc3)C[C@]21C	–	106	–	–
CC(=O)O[C@H]1C[C@@H](CN(C)C)[C@]2(C)CC(=O)[C@@H]3CO[C@H](c4ccoc4)CC3(C)[C@H]2C1=O (stereo partly drawn)	> 10000	–	–	–
COC(=O)[C@@H]1C[C@H](N(C)C)C(=O)[C@H]2[C@@]1(C)CC[C@H]1C(=O)O[C@H](c3ccoc3)C[C@]21C	168	110	240	–
CC(=O)O[C@H]1C[C@@H](CN(C)C)[C@]2(C)CC(=O)[C@H]3CO[C@H](c4ccoc4)CC3(C)[C@H]2C1=O (stereo partly drawn)	> 10000	–	–	–
CCC(=O)N[C@H]1C[C@@H](C(=O)OC)[C@]2(C)CC[C@H]3C(=O)O[C@H](c4ccoc4)C[C@]3(C)[C@H]2C1=O	374	109	444	–
CNC(=O)[C@@H]1C[C@H](OC(C)=O)C(=O)[C@H]2[C@@]1(C)CC[C@H]1C(=O)O[C@H](c3ccoc3)C[C@]21C	1390	–	–	71
CCN[C@H]1C[C@@H](C(=O)OC)[C@]2(C)CC[C@H]3C(=O)O[C@H](c4ccoc4)C[C@]3(C)[C@H]2C1=O	65.2	–	72.8	–
COC(=O)[C@@H]1C[C@H](NC(C)C)C(=O)[C@H]2[C@@]1(C)CC[C@H]1C(=O)O[C@H](c3ccoc3)C[C@]21C	17.6	–	18.9	–
CN[C@H]1C[C@@H](C(=O)OC)[C@]2(C)CC[C@H]3C(=O)O[C@H](c4ccoc4)C[C@]3(C)[C@H]2C1=O	328	82	825	–
CC(=O)O[C@H]1C[C@@H](CO)[C@]2(C)CC(=O)[C@H]3CO[C@H](c4ccoc4)CC3(C)[C@H]2C1=O (stereo partly drawn)	1000	–	–	68
CC(=O)O[C@H]1C[C@@H](C(=O)N(C)C)[C@]2(C)CC[C@H]3C(=O)O[C@H](c4ccoc4)C[C@]3(C)[C@H]2C1=O	> 10000	–	–	–
CCC(=O)N(C)[C@@H]1C[C@@H](C(=O)OC)[C@]2(C)CC[C@H]3C(=O)O[C@H](c4ccoc4)C[C@]3(C)[C@H]2C1=O	6.9	–	12.6	–
CNC[C@@H]1C[C@H](OC(C)=O)C(=O)[C@@H]2C3(C)C[C@@H](c4ccoc4)OC[C@H]3C(=O)C[C@@]12C (stereo partly drawn)	> 10000	–	–	–
COC(=O)[C@@H]1C[C@@H](OC)C(=O)[C@H]2[C@@]1(C)CC[C@H]1C(=O)O[C@H](c3ccoc3)C[C@]21C	> 10000	–	–	–

SMILES	Ki [1] [nM]	Efficacy [2] [%]	EC50 [3] [nM]	Efficacy [4] [%]
CCN(C(C)=O)[C@@H]1C[C@@H](C(=O)OC)[C@]2(C)CC[C@H]3C(=O)O[C@H](c4ccoc4)C[C@]3(C)[C@H]2C1=O	240	95	641	–
CCC(=O)N(C)[C@H]1C[C@@H](C(=O)OC)[C@]2(C)CC[C@H]3C(=O)O[C@H](c4ccoc4)C[C@]3(C)[C@H]2C1=O	1.6	–	0.75	–
COC(=O)[C@@H]1C[C@@H](NC(C)C)C(=O)[C@H]2[C@@]1(C)CC[C@H]1C(=O)O[C@H](c3ccoc3)C[C@]21C	2.3	–	7.2	–
CCCC(=O)O[C@@H]1C[C@@H](C(=O)OC)[C@]2(C)CC[C@H]3C(=O)O[C@H](c4ccoc4)C[C@]3(C)[C@H]2C1=O	665	–	–	–
CCNC(=O)[C@@H]1C[C@H](OC(C)=O)C(=O)[C@H]2[C@@]1(C)CC[C@H]1C(=O)O[C@H](c3ccoc3)C[C@]21C	> 10000	–	–	–
CC(=O)O[C@H]1C[C@@H](C(=O)N(C)C)[C@]2(C)CC[C@@H]3C(=O)O[C@H](c4ccoc4)C[C@]3(C)[C@H]2C1=O	> 10000	–	–	–
CCNC(=O)[C@@H]1C[C@H](OC(C)=O)C(=O)[C@@H]2[C@@]3(C)C[C@@H](c4ccoc4)OC(=O)[C@H]3CC[C@]21C	> 10000	–	–	–
CCNC[C@@H]1C[C@H](OC(C)=O)C(=O)[C@@H]2C3(C)C[C@@H](c4ccoc4)OC[C@@H]3C(=O)C[C@@]12C (stereo partly drawn)	> 10000	–	–	–
CCC(=O)N[C@@H]1C[C@@H](C(=O)OC)[C@]2(C)CC[C@H]3C(=O)O[C@H](c4ccoc4)C[C@]3(C)[C@H]2C1=O	117	102	718	–
COC(=O)[C@@H]1C[C@@H](N)C(=O)[C@H]2[C@@]1(C)CC[C@H]1C(=O)O[C@H](c3ccoc3)C[C@]21C	223	84	1370	–
CC(=O)O[C@H]1C[C@@H](CO)[C@]2(C)CC(=O)[C@@H]3CO[C@H](c4ccoc4)CC3(C)[C@H]2C1=O (stereo partly drawn)	> 10000	–	–	–
CCC(=O)N(CC)[C@H]1C[C@@H](C(=O)OC)[C@]2(C)CC[C@H]3C(=O)O[C@H](c4ccoc4)C[C@]3(C)[C@H]2C1=O	38.1	100	37.2	–
CCC(=O)N(CC)[C@@H]1C[C@@H](C(=O)OC)[C@]2(C)CC[C@H]3C(=O)O[C@H](c4ccoc4)C[C@]3(C)[C@H]2C1=O	376	96	857	–
COC(=O)[C@@H]1C[C@H](N(C)C(C)=O)C(=O)[C@H]2[C@@]1(C)CC[C@H]1C(=O)O[C@H](c3ccoc3)C[C@]21C	3.2	103	2.4	–
COC[C@@H]1C[C@H](OC(C)=O)C(=O)[C@@H]2C3(C)C[C@@H](c4ccoc4)OC[C@H]3C(=O)C[C@@]12C (stereo partly drawn)	769	–	–	70
COC(=O)[C@@H]1C[C@H](NC(C)=O)C(=O)[C@H]2[C@@]1(C)CC[C@H]1C(=O)O[C@H](c3ccoc3)C[C@]21C	149	–	188	–
COC(=O)[C@@H]1C[C@@H](NC(C)=O)C(=O)[C@H]2[C@@]1(C)CC[C@H]1C(=O)O[C@H](c3ccoc3)C[C@]21C	332	–	339	–
CNC[C@@H]1C[C@H](OC(C)=O)C(=O)[C@@H]2C3(C)C[C@@H](c4ccoc4)OC[C@@H]3C(=O)C[C@@]12C (stereo partly drawn)	> 10000	–	–	–
CCN(C(C)=O)[C@H]1C[C@@H](C(=O)OC)[C@]2(C)CC[C@H]3C(=O)O[C@H](c4ccoc4)C[C@]3(C)[C@H]2C1=O	27.6	104	25.2	–
